Measured values reported in ChEMBL document CHEMBL2321851, “Synthesis and biological evaluation of novel coumarin-pyrazoline hybrids endowed with phenylsulfonyl moiety as antitumor agents” (Eur J Med Chem, 2013).
Activity calls are given as the source filed them.

Tests used:
Type in all cases: functional, cell-based
MDA-MB-468 = assay: Growth inhibition of human MDA-MB-468 cells at 10 uM after 48 hrs by sulforhodamine B assay
Procedure, shortened: (§1)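 NCI-60 one-dose primary screen at 10^-5 M. Cells grown in RPMI 1640 with 5% FBS and 2 mM L-glutamine and plated by doubling time. Preincubated 24 h at 37 °C under 5% CO2. Drug exposure 48 h. Cells fixed with cold TCA and stained with 0.4% SRB; absorbance read at 515 nm. Reported as percent growth of treated versus untreated control.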

T47D = assay: Growth inhibition of human T47D cells at 10 uM after 48 hrs by sulforhodamine B assay
Procedure, shortened: (§2)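 NCI-60 one-dose primary screen at 10^-5 M. Cells were grown in RPMI 1640 with 5% FBS and 2 mM L-glutamine and plated at 5,000–40,000 cells/well depending on doubling time. After 24 h preincubation at 37 °C in 5% CO2, drug was added for 48 h. Cells were fixed with TCA and stained with SRB, and absorbance was read at 515 nm. Values are growth percent versus untreated control.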

Hs-578T = assay: Growth inhibition of human Hs 578T cells at 10 uM after 48 hrs by sulforhodamine B assay
Procedure, shortened: (§3)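 Single-dose primary screen at 10^-5 M across the ~60-line panel grown in RPMI 1640 with 5% FBS and 2 mM glutamine, 48 h exposure at 37 °C. Cells TCA-fixed and SRB-stained, absorbance at 515 nm. Output is percent growth of treated versus untreated control cells.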

MCF7 = assay: Growth inhibition of human MCF7 cells at 10 uM after 48 hrs […]
TK-10 = assay: Growth inhibition of human TK10 cells at 10 uM after 48 hrs by sulforhodamine B assay; procedure, shortened: as §2
RXF 393 = assay: Growth inhibition of human RXF393 cells at 10 uM after 48 hrs by sulforhodamine B assay; procedure, shortened: as §1
OVCAR-4 = assay: Growth inhibition of human OVCAR4 cells at 10 uM after 48 hrs by sulforhodamine B assay; procedure, shortened: as §1
IGROV-1 = assay: Growth inhibition of human IGROV1 cells at 10 uM after 48 hrs by sulforhodamine B assay; procedure, shortened: as §3
OVCAR-3 = assay: Growth inhibition of human OVCAR3 cells at 10 uM after 48 hrs by sulforhodamine B assay; procedure, shortened: as §1
SK-MEL-5 = assay: Growth inhibition of human SK-MEL-5 cells at 10 uM after 48 hrs by sulforhodamine B assay; procedure, shortened: as §1
SK-MEL-28 = assay: Growth inhibition of human SK-MEL-28 cells at 10 uM after 48 hrs by sulforhodamine B assay; procedure, shortened: as §1
SK-MEL-2 = assay: Growth inhibition of human SK-MEL-2 cells at 10 uM after 48 hrs by sulforhodamine B assay; procedure, shortened: as §1
LOX IMVI = assay: Growth inhibition of human LOXIMVI cells at 10 uM after 48 hrs by sulforhodamine B assay; procedure, shortened: as §3
SF-295 = assay: Growth inhibition of human SF295 cells at 10 uM after 48 hrs by sulforhodamine B assay; procedure, shortened: as §1
SF-268 = assay: Growth inhibition of human SF268 cells at 10 uM after 48 hrs by sulforhodamine B assay; procedure, shortened: as §1
HT-29 = assay: Growth inhibition of human HT-29 cells at 10 uM after 48 hrs by sulforhodamine B assay; procedure, shortened: as §3
EKVX = assay: Growth inhibition of human EKVX cells at 10 uM after 48 hrs by sulforhodamine B assay; procedure, shortened: as §3
RPMI8266 = assay: Growth inhibition of human RPMI8266 cells at 10 uM after 48 hrs by sulforhodamine B assay; procedure, shortened: as §1
HL-60(TB) = assay: Growth inhibition of human HL-60(TB) cells at 10 uM after 48 hrs by sulforhodamine B assay
Procedure, shortened: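 Single-dose primary screen at 10^-5 M, 48 h exposure, in an NCI panel line grown in RPMI 1640 with 5% FBS and 2 mM L-glutamine, with 24 h preincubation at 37 °C, 5% CO2. Suspension cells fixed with TCA and stained with sulforhodamine B, absorbance read at 515 nm. Reported as percentage growth relative to untreated control cells.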

K562 = assay: Growth inhibition of human K562 cells at 10 uM after 48 hrs by sulforhodamine B assay; procedure, shortened: as §3

Measured: growth inhibition (GI)

COc1ccc2ccc(=O)oc2c1C1=NN(c2ccc(S(N)(=O)=O)cc2)C(c2ccc(C)o2)C1 (stereo not given)
inactive: all assays above

COc1ccc2ccc(=O)oc2c1C1=NN(S(=O)(=O)c2ccccc2)C(c2ccc(C)o2)C1 (stereo not given)
inactive: all assays above
